Blank lines part the entries; values can stand above or below the compound they belong to.
Key:
[1] = Drug metabolism in mouse liver microsomes assessed as mono-oxygenation at 1 uM by LC/MS analysis; format: ADME, Microsome
Liver [2] = experiment: Intrinsic clearance in mouse liver microsomes at 1 uM by LC/MS analysis; format: ADME, Microsome; conditions: microsomes, 1 µM
In short: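 Mouse hepatic microsomes; in vitro intrinsic clearance from compound degradation during incubation, expressed as μL/min/mg.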

[3] = Drug metabolism in mouse liver microsomes assessed as bis-oxygenation at 1 uM by LC/MS analysis; format: ADME, Microsome
[4] = Partition coefficient, log D of the compound at pH 7.4 by HPLC analysis; format: physicochemical; conditions: octanol/water
In short: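 LogD at pH 7.4 measured with a chromatographic gLogD technique.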

[5] = Drug metabolism in mouse liver microsomes assessed as glucuronide metabolite formation at 1 uM by LC/MS analysis; format: ADME, Microsome
[6] = Drug metabolism in mouse liver microsomes assessed as O-demethylation at 1 uM by LC/MS analysis; format: ADME, Microsome
[7] = Cmax in Sprague-Dawley rat at 19 mg/kg, po; format: ADME, organism-based; design: dose 19 mg/kg, route oral; conditions: in vivo
Liver microsomes [8] = experiment: Drug metabolism in rat liver microsomes at 1 uM by LC/MS analysis; format: ADME, Microsome
Liver microsomes [9] = experiment: Intrinsic clearance in rat liver microsomes at 1 uM by LC/MS analysis; format: ADME, Microsome
in vivo [10] = conditions: Sprague-Dawley, rat, po, 19 mg/kg
Liver microsomes [11] = experiment: Intrinsic clearance in human liver microsomes at 1 uM by LC/MS analysis; format: ADME, Microsome
[12] = Drug metabolism in mouse liver microsomes at 1 uM by LC/MS analysis; format: ADME, Microsome
[13] = Apparent terminal half life in Sprague-Dawley rat at 1 mg/kg, iv; format: ADME, organism-based; design: dose 1 mg/kg, route intravenous; conditions: in vivo, read-out: betat1/2(app) (converted)
In short: (§1)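 Male Sprague–Dawley rats, single iv dose as solution in aqueous vehicle with 40% (v/v) propylene glycol; serial plasma concentrations, profiles averaged from n = 2 rats; urine collected for unchanged drug. Half-life, steady-state volume of distribution and plasma clearance taken from plasma concentration–time profiles.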

Rattus norvegicus [14] = experiment: Oral bioavailability in Sprague-Dawley rat at 19 mg/kg; format: ADME, organism-based; conditions: in vivo
Liver microsomes [15] = experiment: Half life in human liver microsomes; format: ADME, Microsome
Liver [16] = experiment: Half life in mouse liver microsomes; format: ADME, Microsome
[17] = Volume of distribution at steady state in Sprague-Dawley rat at 1 mg/kg, iv; format: ADME, organism-based; design: dose 1 mg/kg, route intravenous; conditions: in vivo, read-out: Vdss; in short: as §1
[18] = Plasma clearance in Sprague-Dawley rat at 1 mg/kg, iv; format: ADME, organism-based; design: dose 1 mg/kg, route intravenous
In short: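 Male Sprague–Dawley rats given a nominal 1 mg/kg iv dose as a solution in aqueous vehicle containing 40% (v/v) propylene glycol. Plasma concentration–time profiles were measured, with each profile the average of n = 2 rats. Plasma clearance was derived from the iv profile.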

Liver microsomes [19] = experiment: Drug metabolism in human liver microsomes at 1 uM by LC/MS analysis; format: ADME, Microsome
Liver microsomes [20] = experiment: Half life in rat liver microsomes; format: ADME, Microsome
[21] = Apparent terminal half life in Sprague-Dawley rat at 20 mg/kg, po; format: ADME, organism-based; design: dose 20 mg/kg, route oral; conditions: in vivo, read-out: betat1/2(app) (converted)
[22] = Cmax in Sprague-Dawley rat at 19 mg/kg, ip; format: ADME, organism-based; design: dose 19 mg/kg, route intraperitoneal; conditions: in vivo
Rattus norvegicus [23] = experiment: Bioavailability in Sprague-Dawley rat at 19 mg/kg, ip; format: ADME, organism-based; conditions: in vivo
in vivo [24] = conditions: Sprague-Dawley, rat, po, 20 mg/kg
[25] = Drug excretion in Sprague-Dawley rat urine at […], iv; format: ADME, organism-based; design: dose 4.5 mg/kg, route intravenous; conditions: read-out: Drug excretion
Liver microsomes [26] = experiment: Drug metabolism in rat liver microsomes assessed as mono-oxygenation at 1 uM by LC/MS analysis; format: ADME, Microsome
[27] = Drug excretion in iv dosed rat urine assessed as glutathione adduct level; format: ADME, organism-based; conditions: in vivo
[28] = Drug excretion in Sprague-Dawley rat urine at 19 mg/kg, ip; format: ADME, organism-based; design: dose 19 mg/kg, route intraperitoneal; conditions: read-out: Drug excretion
In short: (§2)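 Male Sprague–Dawley rats, nominal 20 mg/kg (19 mg/kg actual ip), given po as an aqueous HPMC suspension or ip as a suspension in aqueous vehicle with 10% DMSO; percentage of the dose excreted unchanged in urine was measured; n = 2 rats per profile.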

[29] = Apparent terminal half life in Sprague-Dawley rat at […], iv; format: ADME, organism-based; design: dose 4.5 mg/kg, route intravenous; conditions: in vivo, read-out: betat1/2(app) (converted)
[30] = Apparent terminal half life in Sprague-Dawley rat at 19 mg/kg, ip; format: ADME, organism-based; design: dose 19 mg/kg, route intraperitoneal; conditions: in vivo, read-out: betat1/2(app) (converted)
[31] = Volume of distribution at steady state in Sprague-Dawley rat at […], iv; format: ADME, organism-based; design: dose 4.5 mg/kg, route intravenous; conditions: in vivo, read-out: Vdss
[32] = Cmax in Sprague-Dawley rat at 20 mg/kg, po; format: ADME, organism-based; design: dose 20 mg/kg, route oral; conditions: in vivo
in vivo [33] = conditions: Sprague-Dawley, rat, ip, 19 mg/kg
[34] = Drug degradation assessed as reactivity with reduced glutathione ethyl ester; format: physicochemical
Rattus norvegicus [35] = experiment: Oral bioavailability in Sprague-Dawley rat at 20 mg/kg; format: ADME, organism-based; conditions: in vivo
[36] = Drug excretion in Sprague-Dawley rat urine at 20 mg/kg, po; format: ADME, organism-based; design: dose 20 mg/kg, route oral; conditions: read-out: Drug excretion; in short: as §2
[37] = Plasma clearance in Sprague-Dawley rat at […], iv; format: ADME, organism-based; design: dose 4.5 mg/kg, route intravenous

Compound: CCOC(=O)C1=C(C)N/C(=C/c2ccn(-c3ccc(C(F)(F)F)cc3)c2)C1=O
- Drug metabolism [1]: Active
- Microsomal intrinsic clearance (CLint) (Liver [2]): 140 µL/min/mg

Compound: CCOC(=O)C1=C(C)N/C(=C/c2cc(C)n(-c3ccc(Cl)cc3)c2C)C1=O
- logD [4]: 3.4
- Microsomal intrinsic clearance (CLint) (Liver [2]): 72 µL/min/mg

Compound: CCOC(=O)C1=C(C)N/C(=C/c2cc(C)n(-c3ccc(Br)cc3)c2C)C1=O
- logD [4]: 3.4
- Microsomal intrinsic clearance (CLint) (Liver [2]): 62 µL/min/mg

Compound: CCOC(=O)C1=C(C)N/C(=C/c2cc(C)n(-c3ccc(OC)cc3)c2C)C1=O
- Drug metabolism [1]: Active
- logD [4]: 3
- Microsomal intrinsic clearance (CLint) (Liver [2]): 54 µL/min/mg

Compound: CCOC(=O)C1=C(C)N/C(=C/c2cc(C)n(-c3ccc(N(C)C)cc3)c2C)C1=O
- logD [4]: 3.4
- Microsomal intrinsic clearance (CLint) (Liver [2]): 56 µL/min/mg
- Drug metabolism [6]: Active

Compound: CCOC(=O)C1=C(C)N/C(=C/c2cc(C)n(-c3ccc(C(F)(F)F)cc3)c2C)C1=O
- Cmax [7]: 190 nM
- Drug metabolism (Liver microsomes [8]): Not Active
- CLH (Liver microsomes [9]): 31 µL/min/mg
- Tmax (in vivo [10]): 1.67 h
- CLH (Liver microsomes [11]): 49 µL/min/mg
- Drug metabolism [12]: Not Active
- half-life [13]: 87 h
- logD [4]: 3.4
- F (Rattus norvegicus [14]): 4%
- t1/2 (Liver microsomes [15]): 0.583 h
- t1/2 (Liver [16]): 0.548 h
- Microsomal intrinsic clearance (CLint) (Liver [2]): 53 µL/min/mg
- Vd [17]: 19 L/kg
- clearance [18]: 22 mL/min/kg
- Drug metabolism (Liver microsomes [19]): Not Active
- t1/2 (Liver microsomes [20]): 0.933 h

Compound: CCOC(=O)C1=C(C)N/C(=C/c2cc(C)n(-c3ccccc3C(F)(F)F)c2C)C1=O
- F (Rattus norvegicus [23]): 45.7%
- Drug metabolism [1]: Active
- Drug metabolism (Liver microsomes [26]): Active
- Drug excretion [27]: Not Active
- dose excreted [28]: 0.01%
- Drug metabolism [12]: Not Active
- Tmax (in vivo [33]): 0.25 h
- Stability [34]: Stable
- F (Rattus norvegicus [35]): 6%
- Drug metabolism (Liver microsomes [19]): Not Active

The remaining lines, values ahead:

- Drug metabolism [1]: Active
- Microsomal intrinsic clearance (CLint) (Liver [2]): 140 µL/min/mg
Compound: CCOC(=O)C1=C(C)N/C(=C/c2cc(CC)n(-c3ccccc3C(F)(F)F)c2CC)C1=O

- Drug metabolism [1]: Active
- Microsomal intrinsic clearance (CLint) (Liver [2]): 86 µL/min/mg
- Drug metabolism [3]: Active
Compound: CC1=C(C(=O)OC(C)(C)C)C(=O)/C(=C\c2cc(C)n(-c3ccccc3C(F)(F)F)c2C)N1

- Microsomal intrinsic clearance (CLint) (Liver [2]): 560 µL/min/mg
Compound: CC1=C(C(=O)OCc2ccccc2)C(=O)/C(=C\c2cc(C)n(-c3ccccc3C(F)(F)F)c2C)N1

- logD [4]: 5.8
- Microsomal intrinsic clearance (CLint) (Liver [2]): 22 µL/min/mg
- Drug metabolism [5]: Active
Compound: CC1=C(C(=O)O)C(=O)/C(=C\c2cc(C)n(-c3ccccc3C(F)(F)F)c2C)N1

- Microsomal intrinsic clearance (CLint) (Liver [2]): 23 µL/min/mg
Compound: CC1=CC(=O)/C(=C\c2cc(C)n(-c3ccccc3C(F)(F)F)c2C)N1

- Drug metabolism [1]: Active
Compound: CC1=C(C(N)=O)C(=O)/C(=C\c2cc(C)n(-c3ccccc3C(F)(F)F)c2C)N1

- logD [4]: 3.4
- Microsomal intrinsic clearance (CLint) (Liver [2]): 97 µL/min/mg
Compound: CCOC(=O)C1=C(C)N/C(=C/c2cc(C)n(-c3cccc(C(F)(F)F)c3)c2C)C1=O

- Drug metabolism [1]: Active
- logD [4]: 3
- Microsomal intrinsic clearance (CLint) (Liver [2]): 77 µL/min/mg
Compound: CCOC(=O)C1=C(C)N/C(=C/c2cc(C)n(-c3ccc(F)cc3F)c2C)C1=O
